Rows were chosen to be rich in hits. Some 11% of all compounds tested hit in one or more screens of this group.
D1 mod: D1 CRE-luciferase signal change, two-sided – cell-based, HEK293 D1, dopamine EC30, D1 allosteric modulator project, primary screen | 58,000 compounds, 5.9% hits | D(1A) dopamine receptor (Homo sapiens), P21728 | B-score at 10 µM | dopamine EC30 potentiation; actives deviate in either direction;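 active = luminescence count or its row- and column-corrected plate score outside the 99.7% band of the plate's sample wells, on either side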
M1 ag: M1 muscarinic receptor agonists, primary screen, CHO-M1 cells, Fluo-4 calcium, agonist mode; AID 626, 2007; Muscarinic acetylcholine receptor M1; Fluo-4 calcium fluorescence; stronger effect = higher value; 64,000 compounds, 3% hits; B-score at 10 µM;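 active = fluorescence rise, raw or as B-score row- and column-corrected plate score, outside the 99.7% band of its plate's samples, either direction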
S1P3 agonist: human S1P3 receptor agonists, primary screen, cell-based, primary and confirmation, NFAT-BLA reporter; S1P3 NFAT-BLA reporter cells, agonism, FRET ratio; relative to 1 µM S1P, basal subtracted; 60,000 compounds, 0.1% hits; Sphingosine 1-phosphate receptor 3 (Homo sapiens), Q99500; AID 373, 2006; activation, % at 4.5 µM;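 active = activation above the screen-wide mean plus 3 SD, cut at about 4.5% in these data, passing the limit was not always enough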
Target sequence (Q99500 whole entry, looked up): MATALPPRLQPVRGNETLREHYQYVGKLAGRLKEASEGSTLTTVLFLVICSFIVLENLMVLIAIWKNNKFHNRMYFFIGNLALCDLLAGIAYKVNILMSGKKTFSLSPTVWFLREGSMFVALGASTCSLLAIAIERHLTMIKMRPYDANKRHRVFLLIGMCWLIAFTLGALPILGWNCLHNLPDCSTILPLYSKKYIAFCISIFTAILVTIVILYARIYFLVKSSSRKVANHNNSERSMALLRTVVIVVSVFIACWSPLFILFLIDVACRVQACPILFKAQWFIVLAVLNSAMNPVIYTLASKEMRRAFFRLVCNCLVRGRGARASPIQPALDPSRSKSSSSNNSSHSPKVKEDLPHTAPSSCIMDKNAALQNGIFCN
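Material: Human S1P3 NFAT-BLA reporter CHO cells | Incubation: Overnight plating, 4 h compound 37 °C, 2 h substrate RT | Signal: FRET β-lactamase substrate fluorescence, excitation 405 nm, 460/535 nm emission ratio, background-subtracted | Compound: 4.5 µM final, single dose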
S1P1 ag-PAM: S1P1 agonists and agonism potentiators, primary screen, cell-based, primary and confirmation screens, CRE-bla reporter. S1P1 CRE-bla cells, forskolin, beta-lactamase FRET, potentiator mode; S1P1 agonist co-added at EC20, 2 nM; 100% = saturating reference agonist, 0% = basal. AID 449, 2006. Sphingosine 1-phosphate receptor 1 (Homo sapiens), P21453. activation, % at 9.5 µM. 56,000 compounds, 0.57% hits;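 active = activation above a cutoff set at the mean activation of all tested compounds plus 3 SD, cut at about 54% in these data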;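 also: forskolin at 4 µM as EC80 and the EC20 agonist is SEW2871; 100% = SEW2871 at its EC100 plus forskolin at EC80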
M1 antagonist: antagonists of rat M1 muscarinic receptor; AID 628, 2007; B-score at 10 µM; CHO-M1 cells, Fluo-4 calcium, ACh EC80 antagonist mode; stronger effect = lower value; 64,000 compounds, 3.4% hits; Muscarinic acetylcholine receptor M1 (Rattus norvegicus), P08482;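 active = calcium fluorescence response, raw or row-and-column corrected B-score, differing from the plate sample mean either way at a set confidence level, mostly lower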
D1 mod confirm: D1 receptor positive allosteric modulators, retest, confirmation, cell-based, HEK293 D1, CRE-luciferase, duplicate | dopamine EC30 potentiation; stronger effect = higher value | luminescence at 10 µM | shares compounds with D1 mod | 2,200 compounds, 88% hits;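 active = luminescence in either of two replicates above the same-plate mean plus 3 SD of the low-dose dopamine control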
D1 no dopamine: D1 receptor agonism without dopamine, confirmation, mechanism study for D1 allosteric modulator project, cell-based, HEK293 D1, CRE-luciferase, secondary assay 1; 1,900 compounds, 0.8% hits; shares compounds with D1 mod; AID 646, 2007; luminescence, no dopamine; stronger effect = higher value; luminescence at 10 µM; in the data active = luminescence above about 3900
Isoprot counter: counter-screen for D1 modulators: isoproterenol response in HEK293 cells. shares compounds with D1 mod. 2,200 compounds, 63% hits. HEK293 D1 CRE-luciferase, isoproterenol EC30 counter-screen. AID 647. calls only at 10 µM;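 active = luminescence in either replicate above plate mean of wells with a partly effective reference agonist dose plus 3 SD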;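 also: isoproterenol raises cAMP through native beta-adrenoceptor Gs so signal bypasses D1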
Numbers without * were called inactive; i = inactive; x = not tested or not shown; + = active, no number.

SMILES | D1 mod | M1 ag | S1P3 agonist | S1P1 ag-PAM | M1 antagonist | D1 mod confirm | D1 no dopamine | Isoprot counter
c1ccc2c(c1)nc(NC1CCCCC1)c1nncn12 | 14.4* | -0.591 | 0.4 | -28.3 | -0.0649 | 9836* | 1048 | +
COC(=O)c1ccc(C(=O)OC)c(NC(=O)c2oc(C)nc2C)c1 | 0.795 | -0.509 | -1.1 | -19.6 | -0.512 | x | x | x
COc1ccc(C2C(C#N)=C(N)Oc3n[nH]c(-c4ccccn4)c32)c(OC)c1OC (stereo not given) | 10.7* | -0.764 | -0.2 | -26.8 | 0.532 | 17692* | 1644 | +
COC(=O)c1cc(OC)c(OC)cc1NC(=O)c1c(-c2ccccc2Cl)noc1C | 1.07 | -0.576 | -1.6 | -29.2 | 0.432 | x | x | x
c1ccc(Nc2nc3ccccc3n3cnnc23)cc1 | 4.19* | 0.106 | -1.3 | -8.2 | -0.138 | 15712* | 1616 | i
COC(=O)C1=C(C)NC(=O)NC1C1CC=CCC1 (stereo not given) | 3.34* | x | 0.6 | -9.1 | x | 4764 | 1316 | i
Cc1cc(C)n2nc3ccccc3c2n1 | 2.84* | -0.726 | -0.8 | -27.3 | 0.608 | 10324* | 1660 | +
COCCN1Cc2cccc(C(=O)Nc3cccnc3)c2C1=O | 2.93 | 0.0173 | -0.5 | -14.7 | -0.135 | x | x | x
CCCC(=O)Nc1ccc(N2CCN(C(=O)c3cccs3)CC2)cc1 | 0.189 | 2.16 | -1.0 | 21.6 | 0.352 | x | x | x
COc1cccc(Cn2c(-c3cccs3)noc2=O)c1 | 3.89* | -0.457 | 0.8 | 4.8 | -0.056 | 8904* | x | +
CC(=NCCN1CCNCC1)C1=C(O)CC(C)(C)CC1=O | -0.117 | 0.315 | -0.9 | -19.9 | -0.565 | x | x | x
O=C(Nc1nc(-c2ccccn2)cs1)C1CC1 | -0.491 | -0.0389 | 0.6 | -4.5 | 0.232 | x | x | x
c1ccc2[nH]c(CN3CCN(c4ncnc5c4oc4ccccc45)CC3)nc2c1 | 9.59* | 2.28 | -1.2 | -2.4 | 0.281 | 14816* | x | +
CN1Cc2cc(C(=O)c3cc(Cl)cc(CSc4ncccn4)c3O)cnc2NC1=O | 4.49* | -0.953 | -0.9 | -61.5 | -0.752 | 8560* | x | +
O=C(Cn1cnc2ccccc2c1=O)NCc1ccco1 | -0.921 | -0.463 | 0.2 | x | 1.29 | x | x | x
CCCC(=O)Nc1nn(C)c2nc3c(C)cccc3cc12 | -0.0255 | 0.483 | -0.6 | -0.8 | 0.0753 | x | x | x
CS(=O)(=O)N(Cc1ccccc1)c1ccccc1C(=O)O | 0.104 | -0.348 | x | x | 0.348 | x | x | x
COc1ccc(-c2nc(CSCC(=O)N3CCN(c4cccc(C)c4)C(C)C3)c(C)o2)cc1OC (stereo not given) | 11.6* | 0.135 | 0.5 | -20.3 | 0.000703 | 12288* | x | +
COc1ccc(C)cc1NC(=O)C1CC(=O)OC12CCCCC2 (stereo not given) | -0.25 | -0.319 | 1.1 | x | 0.435 | x | x | x
Cn1c(=O)c2c(-c3ccccc3)n(N3CCOCC3)cc2n(C)c1=O | 3.31* | 0.987 | 0.9 | -9.4 | 0.833 | 6320* | 1616 | i
O=S(=O)(Nc1cc(Cl)ccc1N1CCCCC1)c1cccs1 | 28.6* | -0.212 | 0.8 | 14.6 | 0.122 | 7016* | 1392 | i
COC(=O)c1cc(Cc2ccc(N)c(C(=O)OC)c2)ccc1N | 3.03* | -1.27 | -2.0 | -14.3 | -0.503 | 7532* | x | +
COc1cccc(C(=O)Nc2cccc(NC(C)=O)c2)c1 | 0.194 | 0.489 | -1.4 | -8.7 | 1.17 | x | x | x
CCn1cc(C2=NOC(C(=O)Nc3ccc4c(c3)OCO4)C2)c(C)n1 (stereo not given) | 6.61* | -1.69 | -1.0 | 4.9 | 1.21 | 8608* | 1720 | +
